In ChEMBL document CHEMBL4014309, “Development of an Acrylate Derivative Targeting the NLRP3 Inflammasome for the Treatment of Inflammatory Bowel Disease” (J Med Chem, 2017):
Values after ≈ are worked out from the molar mass of the structure shown. Active and inactive are the calls of the source. The calls are words filed in the database; no cut-off is given here.

Assays:
[1] = molecular target: NACHT, LRR and PYD domains-containing protein 3 (Mus musculus) (UniProt Q8R4B8); experiment: Inhibition of NLRP3 inflammasome in LPS-primed C57BL/6 mouse bone marrow derived macrophages assessed as reduction in ATP-induced IL-1beta production at 10 uM preincubated for 1 hr followed by stimulation with ATP measured after 30 mins by ELISA
NACHT, LRR and PYD domains-containing protein 3 (Mus musculus), sequence (Q8R4B8 whole entry, the tested form may be a part): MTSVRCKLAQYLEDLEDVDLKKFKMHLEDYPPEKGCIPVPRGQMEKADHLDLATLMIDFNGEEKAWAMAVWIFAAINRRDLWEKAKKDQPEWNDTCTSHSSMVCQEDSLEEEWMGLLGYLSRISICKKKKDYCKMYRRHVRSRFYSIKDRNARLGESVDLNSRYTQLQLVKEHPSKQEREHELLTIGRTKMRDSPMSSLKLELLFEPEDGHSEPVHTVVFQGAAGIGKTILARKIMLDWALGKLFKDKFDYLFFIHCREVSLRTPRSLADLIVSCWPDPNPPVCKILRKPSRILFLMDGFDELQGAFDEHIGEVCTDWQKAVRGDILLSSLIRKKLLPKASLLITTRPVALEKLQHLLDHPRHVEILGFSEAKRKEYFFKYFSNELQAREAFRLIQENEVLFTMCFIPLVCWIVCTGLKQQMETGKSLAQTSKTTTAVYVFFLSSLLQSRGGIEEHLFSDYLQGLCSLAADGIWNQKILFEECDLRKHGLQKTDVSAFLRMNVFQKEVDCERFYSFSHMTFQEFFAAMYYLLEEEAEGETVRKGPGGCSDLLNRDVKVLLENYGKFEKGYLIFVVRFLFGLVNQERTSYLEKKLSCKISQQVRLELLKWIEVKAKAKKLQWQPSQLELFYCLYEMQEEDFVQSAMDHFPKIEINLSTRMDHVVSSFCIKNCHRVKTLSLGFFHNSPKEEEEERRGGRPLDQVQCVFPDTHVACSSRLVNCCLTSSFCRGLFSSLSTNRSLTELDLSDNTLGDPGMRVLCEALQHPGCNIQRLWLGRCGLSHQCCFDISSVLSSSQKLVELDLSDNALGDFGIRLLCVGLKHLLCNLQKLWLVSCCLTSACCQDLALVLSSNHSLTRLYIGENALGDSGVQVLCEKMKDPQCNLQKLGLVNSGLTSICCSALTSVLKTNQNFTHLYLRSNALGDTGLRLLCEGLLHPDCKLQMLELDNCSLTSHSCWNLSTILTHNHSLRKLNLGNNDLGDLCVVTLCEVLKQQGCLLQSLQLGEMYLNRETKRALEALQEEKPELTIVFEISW
Procedure, shortened: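 C57BL/6 bone marrow macrophages, differentiated with 20% L-cell medium, were primed with LPS (1 µg/mL, 3 h). They were then exposed to compound or vehicle for 1 h and stimulated with ATP (5 mM, 30 min). IL-1β released into the medium was measured by ELISA.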

[2] = Solubility of the compound in PBS at 1.56 mg […] and pH 7.4 after 24 hrs by UHPLC-MS analysis; assay type: physicochemical
[3] = system: Rattus norvegicus; experiment: Anti-inflammatory activity in DNBS-induced Sprague-Dawley rat colitis model assessed as DNBS-induced TNFalpha levels in colon at 25 mg/kg/day, ig for 6 days simulatneously with 6 days of DNBS-challenge by ELISA (reference value: 5.9 +/- 0.6 pg/mg); assay type: functional

C=C(Cc1ccccc1Cl)C(=O)OCC
inhibition [1]: Active
solubility at 24 h [2]: 6 µg/mL (≈ 26.7 µM)
Activity [3]: 3.3 pg/mg
